Results as given in ChEMBL document CHEMBL4513216, “Probing the Open Global Health Chemical Diversity Library for Multistage-Active Starting Points for Next-Generation Antimalarials” (ACS Infect Dis, 2020).

Experiment: Toxicity liver stage against HepG2, at 10uM
Format: cell-based
Design: test concentration 10 uM, cell line HepG2-A16-CD81EGFP
Details: human, HepG2-A16-CD81EGFP cells; read-out: INHIBITION
How it was run: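 Uninfected HepG2-A16-CD81EGFP cells, 3 × 10^3 per well, 1536-well, plated on prespotted compound at 10 μM final, parasite-free screening media added to match infected plates; puromycin 10 μM positive, DMSO 0.5% negative; run in parallel with 48 h PbLuc assay at 37 °C, 5% CO2; viability by CellTiter-Glo luminescence, normalized to controls.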

Row | SMILES | cytotoxicity at 10 µM [%]
1 | CC(C)(C)CN1CCN2C(=O)N(C3CCCCC3)C[C@H]2C1 | 4.91
2 | CC1CCN(c2cc(-n3cnc(C(=O)N4CCSCC4)c3)ncn2)CC1 | 0.668
3 | CC(=O)N1CC2(CCN(C(=O)c3ccc4c(c3)OCCO4)CC2)C1 | -11.8
4 | CC(=O)N1CCOCC2(CCCNC2)C1 (stereo unspecified) | 0.081
5 | CC(C)N1[C@H](CN2CCCC2)C[C@@H]2CN(Cc3cnn(C)c3)CC[C@@H]21 | -147
6 | O=C(C1CCOCC1)N1CCO[C@H]2[C@H](OCC3CC3)CC[C@@H]21 | 2.61
7 | Cc1nc(N2CCOCC2)nc2c1CCN(C(=O)C1CCCCC1)CC2 | -0.152
8 | CNc1nc2c(s1)C(c1ccc(F)cc1Cl)CC(=O)N2 (stereo unspecified) | 4.12
9 | CO[C@H]1CCN(c2ncccn2)[C@H]1Cc1ccccc1 | -12.9
10 | Cc1ccccc1N1CC(c2nnc(N)s2)CC1=O (stereo unspecified) | -0.411
11 | O=C1CCOC[C@]2(CN(Cc3ccccc3)C[C@H]2c2cccc(F)c2)N1 | -0.0186
12 | COc1ccc(C2CN(c3nc(C)cc(C)n3)CCN2C(C)=O)cc1 (stereo unspecified) | 2.06
13 | CCn1nc(C)c(CN(CCCN(C)C)Cc2ccccn2)c1C | 1.62
14 | NC(=O)c1ccccc1Oc1cnc(C2CCCN2)cn1 (stereo unspecified) | 0.288
15 | c1ccc(-c2cc(CNCCCN3CCCCC3)c3nnnn3c2)cc1 | -30.6
16 | CC(C)NC(=O)C1CCc2nnc(CNC(=O)C3CC3)n21 (stereo unspecified) | 4.9
17 | Cc1cc(CC(=O)N2CCc3cc(Br)sc3C2)n[nH]1 | 10.2
18 | CC(Cn1cccn1)NCc1cccc(C#N)c1 (stereo unspecified) | 5.19
19 | CCC(CC)(CN)NC(C)c1ccccc1 (stereo unspecified) | 4.02
20 | c1cnc2nc(N3CCc4c(ncn4C4CC4)C3)ccc2n1 | 6.47
21 | CC(NC(=O)N1CCNC(=O)CC1)c1c(F)cccc1Cl (stereo unspecified) | -1.66

Row | SMILES | cytotoxicity at 10 µM [%]
22 | COCCCN(C)C(=O)c1nnn(-c2ccccc2Cl)c1C | 9.38
23 | COCCCN(Cc1ccncc1)c1ncc(C#N)cc1Cl | 4.98
24 | CC(C)(C)CN(CCC#N)C(=O)c1cccc(CN2CCCC2)c1 | 0.234
25 | O=C(c1cccc(F)c1)N(CCCO)S(=O)(=O)c1cccs1 | 3.51
26 | CN(C1CCCCC1)S(=O)(=O)N1CCN(Cc2ccon2)CC1 | 6.75
27 | O=C(Cn1ccc(-c2ccccc2)n1)N1CCN(C(=O)C2CC2)CC1 | -6.58
28 | Cc1nn(C)c2ncc(NC(=O)N3CCNC(=O)C3)cc12 | -5.81
29 | CSC1(CNC(=O)c2ccn(-c3ccccc3F)n2)CCOCC1 | 0.243
30 | COC(=O)C(C)N(Cc1cc(=O)n(C)c(=O)n1C)C1CC1 (stereo unspecified) | -0.719
31 | O=C(NCC1CC(=O)N(CCc2ccccc2)C1)c1ccon1 (stereo unspecified) | -5.22
32 | Cc1cc(NCCn2cccn2)n2ncnc2n1 | -2.27
33 | Cc1nc(C2CCCN(C(=O)c3cnc(C)s3)C2)no1 (stereo unspecified) | 4.31
34 | CN(CC(=O)Nc1cc(CC2CCCCC2)n[nH]1)S(C)(=O)=O | 3.44
35 | COc1cc2c(nn1)CCN(CC(O)COc1ccc(C#N)cc1)C2 (stereo unspecified) | -2.19
36 | CCC(NC(=O)Nc1cc(F)c(OC)c(F)c1)c1noc(C)n1 (stereo unspecified) | -0.177
37 | CCC(CNS(N)(=O)=O)Oc1ccccc1F (stereo unspecified) | 3.01
38 | O=C(COc1ccc2c(c1)CCC2)N1CCCC1c1ccc[nH]1 (stereo unspecified) | 6.54
39 | CC(C)Oc1ccccc1CNC(=O)c1[nH]ncc1Br | 17.5
40 | COc1cc(C)c(C(C)Nc2ncc(C(N)=O)cc2Cl)cc1OC (stereo unspecified) | 2.76
41 | O=C1CN(Cc2nnc(-c3ccccc3Br)o2)CCN1 | 9.35
42 | Cc1cccc(S(=O)(=O)NCC(C)N2CCN(C)CC2)c1Cl (stereo unspecified) | -4.52

Row | SMILES | cytotoxicity at 10 µM [%]
43 | CCN1CCN(S(=O)(=O)N2CCC(OC)CC2)[C@H]2CS(=O)(=O)C[C@H]21 | -1.6
44 | Cc1nc(CN2CCC(c3cc(N4CCCC4)ncn3)CC2)cs1 | -159
45 | CCC1CN(C(=O)c2ccc(O)c(C)c2)CCN1C(C)C (stereo unspecified) | 1.68
46 | O=C(CSC(F)(F)F)N1CCC2(CCCN(C3CCOCC3)C2=O)C1 (stereo unspecified) | -128
47 | O=C(O)C1(Cc2cccc(Cl)c2)CCCN(c2ncnc3[nH]ccc23)C1 (stereo unspecified) | 3.63
48 | COCc1nc(CN2CC(Cc3ccccc3)CC2=O)no1 (stereo unspecified) | -12.8
49 | COc1nccc(N2CC[C@H](N3CCOCC3)[C@H](CCCO)C2)c1C#N | -148
50 | CS(=O)(=O)N1CCC2(CCCN(CCCc3ccccc3)C2=O)C1 (stereo unspecified) | 2.46
51 | COCC(=O)N1CCC(Oc2cccc(C)c2)CC1 | -4.25
52 | CC(C)c1cnc(N2C[C@H](CO)C[C@H](CN3CCOCC3)C2)nc1 | -7.45
53 | CCOCCn1nc(C)cc1C(=O)N1C[C@@H](C)[C@](O)(C2CC2)C1 | -3.9
54 | Cc1cccc(CN2CCN(C(=O)[C@@H]3CSCN3C)CC2)c1 | -8.56
55 | O=C(NCCCc1ccccn1)c1cn(CCN2CCNCC2)nn1 | -3.54
56 | COc1ccc(NC(=O)CCN2CC=C(c3cnn(C)c3)CC2)cc1Cl | 6.64
57 | O=c1[nH]c(NC2CCCC2)nc2nccc(-c3ccco3)c12 | 0.74
58 | Cc1ccc(N2CCN(C(=O)COc3ncccn3)CC2)nn1 | -0.233
59 | Cc1ccsc1C(CNC(=O)c1cc(=O)c2ccccc2[nH]1)N(C)C (stereo unspecified) | -2.89
60 | COc1ccc(OCc2nc(C(=O)N3CC[C@H](O)[C@@H](O)C3)co2)cc1 | -5.42
61 | CC(C)Oc1ccc(CNC(=O)CCN2C(=O)CCC2=O)cc1F | -7.27
62 | CC(C)c1noc(C(C)N2CCN(CCCN3CCCC3=O)CC2)n1 (stereo unspecified) | -14.3
63 | CCN(CC)C(=O)Cn1ccc2cc(NC(C)=O)ccc21 | -10.2

Row | SMILES | cytotoxicity at 10 µM [%]
64 | Cc1noc(C)c1C(=O)NCC(c1ccsc1)N(C)C (stereo unspecified) | -14.2
65 | CC(O)CN1CCC(CNCc2cccc(C(=O)N(C)C)c2)CC1 (stereo unspecified) | -12.8
66 | Cc1cc(C)n(CC2CN(Cc3noc(C4CC4)n3)CCO2)n1 (stereo unspecified) | 2.79
67 | Cn1cnnc1C1CCCN(C(=O)COc2ccccc2Cl)C1 (stereo unspecified) | -14.2
68 | Cc1cc(CN(C)C(=O)NC2CCC(O)CC2)no1 (stereo unspecified) | -0.252
69 | Cc1cc(CN(C)C(=O)NC2CCCC2)no1 | -5.85
70 | O=C(Nc1ccccn1)N(CCO)Cc1ccsc1 | 2.12
71 | Cc1ccc(-c2ncc(C(=O)NCCS(N)(=O)=O)s2)c(C)c1 | -10.7
72 | O=C(CCCOc1ccc(F)cc1)N1CCCC(n2cccn2)C1 (stereo unspecified) | 4.23
73 | C[C@@H]1CN(Cc2ccccn2)C[C@]12CCN(Cc1cccnc1)C2=O | -4.54
74 | c1cncc(O[C@H]2CC[C@H]3[C@H]2OCCN3C2CCCC2)c1 | -6.05
75 | Cc1nc(CN2CCC3(CCCN(Cc4ccncc4)C3)C2=O)cs1 (stereo unspecified) | 1.38
76 | O=c1ccc2c(n1Cc1ccncc1)CCN(Cc1ccoc1)CC2 | -149
77 | Cc1cccc(C(=O)N2C[C@@H]3CCN(C(C)C)C[C@@H]3C2)c1 | -2.16
78 | Cn1cccc1C(=O)NCc1cn2c(n1)CN(Cc1ccccn1)CC2 | -115
79 | CCCN1C[C@@H]2CC[C@H]1CN(Cc1cccc(O)c1)C2 | -122
80 | Cn1cc(-n2cc3nc(N4CCOCC4)[nH]cc-3c2=O)cn1 | 7.36
81 | CS(=O)(=O)CCC(=O)N1C[C@H]2CC[C@@H](C1)N(Cc1ccccc1)C2=O | -0.0119
